From paper PMC6335621 (Chemical Science, 2018)
Blank lines part the entries; values can stand above or below the compound they belong to.

Assays:
[1] = in CHCl3; cited from earlier work
[2] = system: HCT116; test: In vitro cytotoxicity; type: cell-based, human; settings: read-out: IC50 HCT116; MTT assay, 72 h incubation
How it was run: (§1)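 Cell lines: HeLa (cervical epithelial carcinoma), HepG2 (hepatocellular carcinoma), MCF-7 (breast carcinoma), HCT-116 (colorectal carcinoma), and HCC827 and NCI-H460 (non-small cell lung carcinoma).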

[3] = system: NCI-H460; test: Light-induced cytotoxicity assay; type: cell-based, human; settings: for PI = IC50(dark)/IC50(light): NCI-H460, phototoxicity index
How it was run: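 NCI-H460 cells were incubated with test compound, then exposed to visible light at 2.8 mW cm–2 for 1 h. […] Phototoxicity index = IC50(dark)/IC50(light).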

[4] = system: NCI-H460; test: In vitro cytotoxicity in the dark; type: cell-based, human; settings: read-out: IC50 NCI-H460 (dark)
How it was run: as §1

[5] = system: HepG2; test: In vitro cytotoxicity; type: cell-based, human; settings: read-out: IC50 HepG2; MTT assay, 72 h incubation
How it was run: as §1

[6] = system: HCC827; test: In vitro cytotoxicity; type: cell-based, human; settings: read-out: IC50 HCC827; MTT assay, 72 h incubation
How it was run: as §1

[7] = Stability in the solid state and in CDCl3 solution; type: physicochemical

Compound: C1=Cc2nc1c(-c1ccccc1)c1ccc([nH]1)c(-c1ccccc1)c1nc(c(-c3ccccc3)c3ccc([nH]3)c2-c2ccccc2)C=C1 [H2tpp]
Φso (quantum yield of singlet oxygen production) [1]: 0.55

Compound: N.N.[Cl][Pt][Cl] [Cisplatin]
IC50 [2]: 6.94 ± 0.54 µM
PI = IC50(dark)/IC50(light) [3]: 0.86
PI = IC50(dark)/IC50(light) ([3]; listed as cisplatin): < 1
IC50 ([3]; read-out: IC50 NCI-H460 (light), visible light irradiation 2.8 mW cm^–2 for 1 h): 4.61 ± 0.31 µM
IC50 [4]: 3.96 ± 0.48 µM
IC50 [5]: 6.18 ± 0.82 µM
IC50 [6]: 9.61 ± 0.81 µM

The remaining lines, values ahead:

Stable in the solid state and in CDCl3 solution for [7]: 1 week
Compound: [Ir^III(tmp)(BIMe)Cl] [1b]

Stable in the solid state and in CDCl3 solution for [7]: 1 week
Compound: [Ir^III(F20tpp)(BIMe)Cl] [1d]

Stable in the solid state and in CDCl3 solution for [7]: 1 week
Compound: [Ir^III(tmp)(IMe)Cl] [1a]

Decomposes within ([7]; under ambient conditions): ≤ 1 days
Compound: [Ir^III(F20tpp)(IMe)Cl] [1c]
